Series [1] has as its system Human immunodeficiency virus 2. The series can be described thus: Antiviral activity against HIV2 ROD infected in human CEM cells assessed as inhibition of virus-induced cytopathicity after 4 days. Type of series: functional, organism-based. The settings on record: Human immunodeficiency virus 2, ISOLATE ROD, CCRF-CEM, 96 h. The procedure, abridged: (§1)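 CEM cells at 4 x 10⁶/mL infected with HIV-1 IIIB or HIV-2 ROD at ~100 CCID₅₀ per mL of cell suspension; compound present; syncytia formation scored microscopically after 4 days; EC₅₀ = concentration inhibiting virus-induced cytopathicity by 50%.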
(In general: Protection from cytopathic effect is a common read-out in antiviral testing.)

The test system of series [2] is Human immunodeficiency virus 1. The series can be described thus: Antiviral activity against HIV1 3B infected in human CEM cells assessed as inhibition of virus-induced cytopathicity after 4 days. The format is functional, organism-based. The conditions noted are these: Human immunodeficiency virus 1, 3B, CCRF-CEM, 96 h. The procedure, abridged: as §1
A short description of series [3]: Cytotoxicity against human CEM cells after 4 days. The format is cell-based. The settings on record: CEM (CCRF-CEM) cells. The procedure, abridged: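 CC₅₀ taken as concentration inhibiting CEM cell proliferation by 50%.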
Series [4] is described as follows: Chemical stability of the compound in phosphate buffered saline assessed as compound degradation after 72 hrs. Type of series: physicochemical. The settings on record: buffer. An outline of the steps: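 Compound held in PBS at 37 °C for 72 h; degradation judged by comparing LCMS spectra before and after incubation.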
The subject of series [5] is Hepatitis C virus. Put plainly: Antiviral activity against HCV2a JFH1 infected in human Huh7 cells assessed as inhibition of viral replication after 72 hrs by luciferase reporter gene assay. The conditions noted are these: JFH-1, Huh-7, 72 h. The format is functional, organism-based, Hepacivirus hominis. On the technique in general: A reporter such as luciferase makes a cellular process visible.

The nature of series [6]: Cytotoxicity against human HuH7 cells after 72 hrs. The format is cell-based, Huh-7.
Series [7] has as its system Human immunodeficiency virus 1. Put plainly: Antiviral activity against HIV1 harboring reverse transcriptase E138K mutant infected in human CEM cells assessed as inhibition of virus-induced cytopathicity after 4 days. Type of series: functional, organism-based. The settings on record: CCRF-CEM. An outline of the steps: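 CEM cells at 4 x 10⁶ cells/mL infected with HIV-1/E138K (RT mutant strain selected under TSAO-m³T) at about 100 CCID₅₀ per mL of cell suspension. Syncytia formation scored microscopically after 4 days. EC₅₀ taken as the concentration inhibiting virus-induced cytopathicity by 50%.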

Calls of active or inactive are those of the source. The rule behind the calls is not given here.

As a reminder, the EC50 is the concentration giving half of the maximal effect. The CC50 is the concentration giving 50% cytotoxicity. A higher CC50 goes with better tolerance by the cells. Turning to `Cc1cn([C@@H]2O[C@H](CO[Si](C)(C)C(C)(C)C)[C@@]3(OS(=O)(=O)C=C3N)[C@H]2O[Si](C)(C)C(C)(C)C)c(=O)n(C(=O)C2CC2)c1=O`, the values for the EC50 in series [1], in series [2] and in series [5] were not below 4 µM, 0.042 µM and 8.5 µM, respectively. In series [3], this compound returned a CC50 at 96 h of 11 µM. Besides, the Stability result in series [4] is listed as “Stable”. Besides, the 50% cytotoxic concentration (CC50) at 72 h in series [6] was more than 100 µM. The inhibition result in series [7] was “inactive”.
For `Cc1cn([C@@H]2O[C@H](CO[Si](C)(C)C(C)(C)C)[C@@]3(OS(=O)(=O)C=C3N)[C@H]2O[Si](C)(C)C(C)(C)C)c(=O)n(C(=O)CCCC(=O)OCc2ccccc2)c1=O`, the EC50 in series [1] was not below 4 µM; in series [2], 0.04 µM; in series [5] it was 10 µM. Further, in series [3], the half-maximal cytotoxic concentration (CC50) at 96 h was found to be 9.2 µM. Besides, the Stability entry in series [4] is reported as “Stable”. In series [6], this compound came in with a CC50 at 72 h of more than 100 µM. Also, the inhibition entry in series [7] is “inactive”.
For the compound `COC(=O)CCCC(=O)n1c(=O)c(C)cn([C@@H]2O[C@H](CO[Si](C)(C)C(C)(C)C)[C@@]3(OS(=O)(=O)C=C3N)[C@H]2O[Si](C)(C)C(C)(C)C)c1=O`, the values for the EC50 in series [1], in series [2] and in series [5] were not below 4 µM, 0.054 µM and 11 µM, respectively. This compound had a half-maximal cytotoxic concentration (CC50) at 96 h in series [3] of 9.9 µM. For the same compound, the Stability result in series [4] is listed as “Stable”. The same compound returned a half-maximal cytotoxic concentration (CC50) at 72 h in series [6] of more than 100 µM. Also, the inhibition entry in series [7] was “inactive”.
With `Cc1cn([C@@H]2O[C@H](CO[Si](C)(C)C(C)(C)C)[C@@]3(OS(=O)(=O)C=C3N)[C@H]2O[Si](C)(C)C(C)(C)C)c(=O)n(C(=O)OC(C)(C)C)c1=O`, in series [3], the CC50 at 96 h amounted to 26 µM. The inhibition result in series [7] is “inactive”.
`C[C@@]1(O)[C@H](O)[C@@H](CO)O[C@H]1n1ccc(N)nc1=O`: in series [5], the concentration for a half-maximal effect (EC50) came to 2.4 µM. Further, in series [6], the CC50 at 72 h is more than 33 µM. Besides, the inhibition entry in series [7] was “inactive”.
For `Cc1cn([C@@H]2O[C@H](CO[Si](C)(C)C(C)(C)C)[C@@]3(OS(=O)(=O)C=C3N)[C@H]2O[Si](C)(C)C(C)(C)C)c(=O)[nH]c1=O`, the half-maximal effective concentration (EC50) is more than 20 µM in series [1] and 14 µM in series [5]. Moreover, in series [3], it took 12 µM to reach half-maximal cytotoxicity (CC50 at 96 h). Moreover, in series [6], the CC50 at 72 h was more than 100 µM. For the same compound, in series [7], the inhibition entry was “inactive”.
On to `Cc1cn([C@@H]2O[C@H](CO[Si](C)(C)C(C)(C)C)[C@@]3(OS(=O)(=O)C=C3N)[C@H]2O[Si](C)(C)C(C)(C)C)c(=O)n(C(=O)CCCC(=O)NCc2ccccc2)c1=O`, for which the figures for the EC50 in series [1], in series [2] and in series [5] were not below 4 µM, 0.052 µM and 7.6 µM, respectively. This compound also yielded a CC50 at 96 h in series [3] of 8.8 µM. The Stability result in series [4] is “Stable”. The half-maximal cytotoxic concentration (CC50) at 72 h in series [6] is more than 100 µM. Also, the inhibition result in series [7] is “inactive”.
For the compound `CNC(=O)CCCCn1c(=O)c(C)cn([C@@H]2O[C@H](CO[Si](C)(C)C(C)(C)C)[C@@]3(OS(=O)(=O)C=C3N)[C@H]2O[Si](C)(C)C(C)(C)C)c1=O`, in series [1], the 50% effective concentration (EC50) was more than 10 µM. In series [3], this compound showed a cytotoxic concentration (CC50) at 96 h of 10 µM. In addition, the inhibition result in series [7] was “inactive”.
On to `COC(=O)c1cccc(C(=O)n2c(=O)c(C)cn([C@@H]3O[C@H](CO[Si](C)(C)C(C)(C)C)[C@@]4(OS(=O)(=O)C=C4N)[C@H]3O[Si](C)(C)C(C)(C)C)c2=O)c1`, for which the values for the EC50 in series [1], in series [2] and in series [5] were not below 4 µM, 0.041 µM and 8.2 µM, respectively. In series [3], this compound yielded a CC50 at 96 h of 14 µM. Further, in series [4], the Stability result is on record as “Stable”. Besides, in series [6], the half-maximal cytotoxic concentration (CC50) at 72 h was more than 100 µM. Also, in series [7], the inhibition entry is “inactive”.
Regarding `CSC(=O)CCCC(=O)n1c(=O)c(C)cn([C@@H]2O[C@H](CO[Si](C)(C)C(C)(C)C)[C@@]3(OS(=O)(=O)C=C3N)[C@H]2O[Si](C)(C)C(C)(C)C)c1=O`, the EC50 in series [1] was not below 4 µM; in series [2], 0.037 µM; in series [5], 7 µM. In series [3], this compound registered a 50% cytotoxic concentration (CC50) at 96 h of 9.9 µM. Further, in series [4], the Stability result was “Stable”. In series [6], the CC50 at 72 h was more than 100 µM. In series [7], the inhibition result was “inactive”.
On to `Cc1cn([C@@H]2O[C@H](CO[Si](C)(C)C(C)(C)C)[C@@]3(OS(=O)(=O)C=C3N)[C@H]2O[Si](C)(C)C(C)(C)C)c(=O)n(C(=O)c2ccccc2)c1=O`, for which the half-maximal effective concentration (EC50) in series [1] was not below 4 µM; in series [2], 0.049 µM; in series [5], 9.8 µM. The same compound registered a CC50 at 96 h in series [3] of 54 µM. The Stability result in series [4] was “Stable”. The half-maximal cytotoxic concentration (CC50) at 72 h in series [6] was more than 100 µM. Further, the inhibition entry in series [7] is “inactive”.
As for `Cc1cn([C@@H]2O[C@H](CO[Si](C)(C)C(C)(C)C)[C@@]3(OS(=O)(=O)C=C3N)[C@H]2O[Si](C)(C)C(C)(C)C)c(=O)n(C)c1=O`, the results for the EC50 in series [1], in series [2] and in series [5] were more than 250 µM, 0.037 µM and more than 100 µM, respectively. The CC50 at 96 h in series [3] was 115 µM. The compound further displayed a CC50 at 72 h in series [6] of more than 100 µM. In series [7], the inhibition entry is “inactive”.
For the compound `COC(=O)n1c(=O)c(C)cn([C@@H]2O[C@H](CO[Si](C)(C)C(C)(C)C)[C@@]3(OS(=O)(=O)C=C3N)[C@H]2O[Si](C)(C)C(C)(C)C)c1=O`, the results for the EC50 in series [1], in series [2] and in series [5] were not below 100 µM, 0.07 µM and more than 100 µM, respectively. The cytotoxic concentration (CC50) at 96 h in series [3] was more than 100 µM. For the same compound, the Stability result in series [4] was “Stable”. Moreover, the half-maximal cytotoxic concentration (CC50) at 72 h in series [6] was more than 100 µM. The inhibition entry in series [7] is “inactive”.
Take `Cc1cn([C@@H]2O[C@H](CO[Si](C)(C)C(C)(C)C)[C@@]3(OS(=O)(=O)C=C3N)[C@H]2O[Si](C)(C)C(C)(C)C)c(=O)n(C(=O)CCCBr)c1=O`: the results for the EC50 in series [1], in series [2] and in series [5] were not below 4 µM, 0.052 µM and 43 µM, respectively. In series [3], this compound yielded a cytotoxic concentration (CC50) at 96 h of 11 µM. The Stability result in series [4] is “Stable”. Moreover, in series [6], the cytotoxic concentration (CC50) at 72 h was more than 100 µM. The inhibition entry in series [7] was “inactive”.
On to `Cc1cn([C@@H]2O[C@H](CO[Si](C)(C)C(C)(C)C)[C@@]3(OS(=O)(=O)C=C3N)[C@H]2O[Si](C)(C)C(C)(C)C)c(=O)n(C(=O)CCCC(N)=O)c1=O`, for which the 50% effective concentration (EC50) was not below 4 µM in series [1], 0.038 µM in series [2] and 9 µM in series [5]. The same compound gave a CC50 at 96 h in series [3] of 8.7 µM. Further, in series [4], the Stability entry is on record as “Stable”. In series [6], this compound registered a CC50 at 72 h of more than 100 µM. Besides, in series [7], the inhibition result was “inactive”.
As to `Cc1cn([C@@H]2O[C@H](CO[Si](C)(C)C(C)(C)C)[C@@]3(OS(=O)(=O)C=C3N)[C@H]2O[Si](C)(C)C(C)(C)C)c(=O)n(C(=O)CCCC(=O)OC(C)(C)C)c1=O`, the concentration for a half-maximal effect (EC50) in series [1] is not below 4 µM; in series [2], 0.033 µM; in series [5] it was 11 µM. Further, the half-maximal cytotoxic concentration (CC50) at 96 h in series [3] was determined as 11 µM. Further, the Stability entry in series [4] was “Stable”. The same compound showed a CC50 at 72 h in series [6] of more than 100 µM. The inhibition result in series [7] is “inactive”.
For `CNC(=O)CCCC(=O)n1c(=O)c(C)cn([C@@H]2O[C@H](CO[Si](C)(C)C(C)(C)C)[C@@]3(OS(=O)(=O)C=C3N)[C@H]2O[Si](C)(C)C(C)(C)C)c1=O`, the 50% effective concentration (EC50) was not below 4 µM in series [1], 0.059 µM in series [2] and 12 µM in series [5]. This compound returned a 50% cytotoxic concentration (CC50) at 96 h in series [3] of 9.1 µM. In addition, the Stability result in series [4] is “Stable”. The compound further displayed a CC50 at 72 h in series [6] of more than 100 µM. Moreover, the inhibition entry in series [7] was “inactive”.
Consider `Cc1cn([C@@H]2O[C@H](CO[Si](C)(C)C(C)(C)C)[C@@]3(OS(=O)(=O)C=C3N)[C@H]2O[Si](C)(C)C(C)(C)C)c(=O)n(C(=O)CCCC(=O)N(C)C)c1=O`, for which the EC50 was not below 4 µM in series [1], 0.032 µM in series [2] and 4.4 µM in series [5]. Besides, half-maximal cytotoxicity in series [3] (CC50 at 96 h) was put at 9.5 µM. Besides, the Stability entry in series [4] is “Stable”. The same compound yielded a CC50 at 72 h in series [6] of more than 100 µM. The inhibition entry in series [7] was “inactive”.
